Experimental data: ChEMBL document CHEMBL1141261, “Eremophilane sesquiterpenes from Ligularia macrophylla” (J Nat Prod, 2007)
≈ marks a conversion by molar mass, not a printed value.

Key:
A549 = assay: Cytotoxicity against human A549 cells; format: functional, cell-based
Procedure, shortened: (§1)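 Test samples were dissolved in DMSO and diluted into culture medium to a final DMSO level of ≤1% (v/v). Human lung carcinoma A-549 and breast adenocarcinoma MCF-7 lines were used. Cell culture and the remaining steps followed an earlier published protocol.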

MCF7 = assay: Cytotoxicity against human MCF7 cells; format: functional, cell-based; procedure, shortened: as §1

Cc1coc2cc3c(c(C)c12)[C@@H](C)CCC3=O
EC50 (A549): 11.9 µg/mL (≈ 52.1 µM) | EC50 (MCF7): 15.2 µg/mL (≈ 66.6 µM)

Cc1cc2c(C)coc2cc1[C@H](C)CCC=O
EC50 (A549): 10 µg/mL (≈ 43.4 µM) | EC50 (MCF7): > 20 µg/mL

C/C=C(/CO)C(=O)O[C@@H]1c2c(C)coc2C[C@@]23O[C@@H]2CC[C@H](C)[C@@]13C
EC50 (A549): > 20 µg/mL | EC50 (MCF7): 17.3 µg/mL (≈ 49.9 µM)

C/C=C(/C)C(=O)O[C@@H]1c2c(C)coc2C[C@]23O[C@H]2CC[C@H](C)[C@@]13C
EC50 (A549): 9.4 µg/mL (≈ 28.4 µM) | EC50 (MCF7): > 20 µg/mL

C/C=C(/C)C(=O)O[C@H]1c2c(C)coc2C[C@H]2C(=O)CC[C@H](C)[C@]21C
EC50 (A549): ≥ 20 µg/mL | EC50 (MCF7): ≥ 20 µg/mL

Cc1coc2c1[C@@H](O)[C@]1(C)[C@@H](C)CC[C@@H]3O[C@@]31C2
EC50 (A549): ≥ 20 µg/mL | EC50 (MCF7): ≥ 20 µg/mL

Cc1coc2cc3c(c(C)c12)[C@@H](C)CC[C@@H]3O
EC50 (A549): 13.8 µg/mL (≈ 59.9 µM) | EC50 (MCF7): 15.2 µg/mL (≈ 66 µM)

CC(C=O)C1=C[C@@]2(C)C(=CC1=O)[C@H](O)CC[C@@H]2C (mixture of isomers)
EC50 (A549): 18.4 µg/mL | EC50 (MCF7): > 20 µg/mL

Cc1cc2c(C)coc2c2c1CCCC2C (stereo not drawn) [FARFUGIN A]
EC50 (A549): 10.9 µg/mL (≈ 50.9 µM) | EC50 (MCF7): 13.6 µg/mL (≈ 63.5 µM)
